Test results taken from ChEMBL document CHEMBL1949609, “Synthesis and biological evaluation of novel sinomenine derivatives as anti-inflammatory agents” (Eur J Med Chem, 2012).

What was measured:
RAW264.7 [1] = experiment: Cytotoxicity against mouse RAW264.7 cells after 24 hrs by MTT assay; assay type: cell-based; conditions: RAW264.7, 24 h
Procedure, shortened: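 Growth of non-LPS RAW264.7 cells was measured by MTT after 24 h with compound: MTT for 4 h, formazan dissolved in DMSO, OD570. Untreated cells were set as 100% viability. IC50 is the concentration giving 50% growth inhibition.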

RAW264.7 [2] = experiment: Antiinflammatory activity in mouse RAW264.7 cells assessed as inhibition of LPS-induced TNFalpha production at 10 uM after 24 hrs by ELISA (reference value: 10124 +/- 1137.2 pg/ml); assay type: functional
Procedure, shortened: (§1)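 RAW264.7 cells (DMEM, 5% FBS, 37 °C, 5% CO2) were exposed to compound at 10 µM plus LPS 500 ng/mL at the same time, with 0.1% DMSO final. Supernatant TNF-α and IL-6 were measured by ELISA at 6, 12 and 24 h.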

RAW264.7 [3] = experiment: Antiinflammatory activity in mouse RAW264.7 cells assessed as inhibition of LPS-induced TNFalpha production at 10 uM after 6 hrs by ELISA (reference value: 2646.1 +/- 499.8 pg/ml); assay type: functional; procedure, shortened: as §1
RAW264.7 [4] = experiment: Antiinflammatory activity in mouse RAW264.7 cells assessed as inhibition of LPS-induced TNFalpha production at 10 uM after 12 hrs by ELISA (reference value: 4126.8 +/- 282 pg/ml); assay type: functional; procedure, shortened: as §1
RAW264.7 [5] = experiment: Antiinflammatory activity in mouse RAW264.7 cells assessed as inhibition of LPS-induced IL-6 production at 10 uM after 12 hrs by ELISA (reference value: 2145.1 +/- 368.7 pg/ml); assay type: functional; procedure, shortened: as §1
RAW264.7 [6] = experiment: Antiinflammatory activity in mouse RAW264.7 cells assessed as inhibition of LPS-induced IL-6 production at 10 uM after 6 hrs by ELISA (reference value: 1046.1 +/- 111.2 pg/ml); assay type: functional; procedure, shortened: as §1
RAW264.7 [7] = experiment: Antiinflammatory activity in mouse RAW264.7 cells assessed as inhibition of LPS-induced nitric oxide production after 24 hrs by Griess method; assay type: functional, cell-based; conditions: RAW264.7, 24 h
Procedure, shortened: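 Cells were treated with compound (0.5–100 µM; 0.1% DMSO final) and LPS 500 ng/mL together for 24 h. Nitrite in the medium was read with Griess reagent (10 min, room temperature, dark) at OD540. IC50 comes from three separate experiments, each in triplicate.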

RAW264.7 [8] = experiment: Antiinflammatory activity in mouse RAW264.7 cells assessed as inhibition of LPS-induced IL-6 production at 10 uM after 24 hrs by ELISA (reference value: 13412 +/- 1167.6 pg/ml); assay type: functional; procedure, shortened: as §1

Row | SMILES | IC50 (RAW264.7 [1]) | IC50 (RAW264.7 [7]) | also measured
1 | COC1=C[C@@H]2[C@@H]3Cc4ccc(OC)c(OCCCCCCCCCCOc5c(OC)ccc6c5[C@@]57CCN(C)[C@@H](C6)[C@H]5C=C(OC)C(=O)C7)c4[C@]2(CCN3C)CC1=O | 2.8 µM |  | 
2 | CCCCCCCOc1c(OC)ccc2c1[C@@]13CCN(C)[C@@H](C2)[C@H]1C=C(OC)C(=O)C3 | 33.8 µM | 21.3 µM | Activity (RAW264.7 [2]): 9134.7 pg/mL; Activity (RAW264.7 [3]): 2248.7 pg/mL; Activity (RAW264.7 [4]): 4127.2 pg/mL; Activity (RAW264.7 [5]): 513.9 pg/mL; Activity (RAW264.7 [6]): 207.5 pg/mL; Activity (RAW264.7 [8]): 4370.2 pg/mL
3 | CCCCCCOc1c(OC)ccc2c1[C@@]13CCN(C)[C@@H](C2)[C@H]1C=C(OC)C(=O)C3 | 29.1 µM |  | 
4 | COC1=C[C@@H]2[C@@H]3Cc4ccc(OC)c(OCCCCCCCOc5c(OC)ccc6c5[C@@]57CCN(C)[C@@H](C6)[C@H]5C=C(OC)C(=O)C7)c4[C@]2(CCN3C)CC1=O | 2.6 µM |  | 
5 | COC1=C[C@@H]2[C@@H]3Cc4ccc(OC)c(OCCOc5c(OC)ccc6c5[C@@]57CCN(C)[C@@H](C6)[C@H]5C=C(OC)C(=O)C7)c4[C@]2(CCN3C)CC1=O | > 100 µM | > 100 µM | 
6 | COC1=C[C@@H]2[C@@H]3Cc4ccc(OC)c(OCCCCOc5c(OC)ccc6c5[C@@]57CCN(C)[C@@H](C6)[C@H]5C=C(OC)C(=O)C7)c4[C@]2(CCN3C)CC1=O | 36.7 µM | 24.6 µM | Activity (RAW264.7 [2]): 8744.4 pg/mL; Activity (RAW264.7 [3]): 2018 pg/mL; Activity (RAW264.7 [4]): 3732.8 pg/mL; Activity (RAW264.7 [5]): 1321.9 pg/mL; Activity (RAW264.7 [6]): 853.3 pg/mL; Activity (RAW264.7 [8]): 10038.7 pg/mL
7 | COC1=C[C@@H]2[C@@H]3Cc4ccc(OC)c(OC(=O)CCC(=O)Oc5c(OC)ccc6c5[C@@]57CCN(C)[C@@H](C6)[C@H]5C=C(OC)C(=O)C7)c4[C@]2(CCN3C)CC1=O | > 100 µM | > 100 µM | 
8 | COC1=C[C@@H]2[C@@H]3Cc4ccc(OC)c(OC(=O)CCCCCC(=O)Oc5c(OC)ccc6c5[C@@]57CCN(C)[C@@H](C6)[C@H]5C=C(OC)C(=O)C7)c4[C@]2(CCN3C)CC1=O | 52.7 µM |  | 
9 | CCCCCCCCOc1c(OC)ccc2c1[C@@]13CCN(C)[C@@H](C2)[C@H]1C=C(OC)C(=O)C3 | 17.6 µM | 14.2 µM | 
10 | CCCCCCCCCCOc1c(OC)ccc2c1[C@@]13CCN(C)[C@@H](C2)[C@H]1C=C(OC)C(=O)C3 | 1.9 µM |  | 
11 | CCCCC(=O)Oc1c(OC)ccc2c1[C@@]13CCN(C)[C@@H](C2)[C@H]1C=C(OC)C(=O)C3 | > 100 µM | > 100 µM | 
12 | CCCCOc1c(OC)ccc2c1[C@@]13CCN(C)[C@@H](C2)[C@H]1C=C(OC)C(=O)C3 | 68.1 µM | 59.6 µM | 
13 | CCOc1c(OC)ccc2c1[C@@]13CCN(C)[C@@H](C2)[C@H]1C=C(OC)C(=O)C3 | > 100 µM | > 100 µM | 
14 | N=C(N)NN [PIMAGEDINE] |  | 22.6 µM | 
15 | COC1=C[C@@H]2[C@@H]3Cc4ccc(OC)c(OCCCCCCCCCOc5c(OC)ccc6c5[C@@]57CCN(C)[C@@H](C6)[C@H]5C=C(OC)C(=O)C7)c4[C@]2(CCN3C)CC1=O | 3.7 µM | 2.9 µM | 
16 | COC1=C[C@@H]2[C@@H]3Cc4ccc(OC)c(OCc5ccc(COc6c(OC)ccc7c6[C@@]68CCN(C)[C@@H](C7)[C@H]6C=C(OC)C(=O)C8)cc5)c4[C@]2(CCN3C)CC1=O | 12.5 µM |  | 
17 | COC1=C[C@@H]2[C@@H]3Cc4ccc(OC)c(OCc5cccc(COc6c(OC)ccc7c6[C@@]68CCN(C)[C@@H](C7)[C@H]6C=C(OC)C(=O)C8)c5)c4[C@]2(CCN3C)CC1=O | 14.2 µM |  | 

Row | SMILES | IC50 (RAW264.7 [1]) | IC50 (RAW264.7 [7]) | also measured
18 | CCCCCOc1c(OC)ccc2c1[C@@]13CCN(C)[C@@H](C2)[C@H]1C=C(OC)C(=O)C3 | 53.4 µM | 38.8 µM | 
19 | CCCC(=O)Oc1c(OC)ccc2c1[C@@]13CCN(C)[C@@H](C2)[C@H]1C=C(OC)C(=O)C3 | > 100 µM | > 100 µM | 
20 | COC1=C[C@@H]2[C@@H]3Cc4ccc(OC)c(OC(=O)CCCC(=O)Oc5c(OC)ccc6c5[C@@]57CCN(C)[C@@H](C6)[C@H]5C=C(OC)C(=O)C7)c4[C@]2(CCN3C)CC1=O | > 100 µM | > 100 µM | 
21 | COC1=C[C@@H]2[C@@H]3Cc4ccc(OC)c(OCCCCCCOc5c(OC)ccc6c5[C@@]57CCN(C)[C@@H](C6)[C@H]5C=C(OC)C(=O)C7)c4[C@]2(CCN3C)CC1=O | 9.5 µM |  | 
22 | CCCCCCC(=O)Oc1c(OC)ccc2c1[C@@]13CCN(C)[C@@H](C2)[C@H]1C=C(OC)C(=O)C3 | 38.6 µM |  | 
23 | COC1=C[C@@H]2[C@@H]3Cc4ccc(OC)c(OCCCCCCCCOc5c(OC)ccc6c5[C@@]57CCN(C)[C@@H](C6)[C@H]5C=C(OC)C(=O)C7)c4[C@]2(CCN3C)CC1=O | 5.4 µM | 3.8 µM | 
24 | COC1=C[C@@H]2[C@@H]3Cc4ccc(OC)c(OCCCCCOc5c(OC)ccc6c5[C@@]57CCN(C)[C@@H](C6)[C@H]5C=C(OC)C(=O)C7)c4[C@]2(CCN3C)CC1=O | 4.2 µM | 3.6 µM | 
25 | CCCCCCCC(=O)Oc1c(OC)ccc2c1[C@@]13CCN(C)[C@@H](C2)[C@H]1C=C(OC)C(=O)C3 | 49.5 µM | 32.6 µM | Activity (RAW264.7 [2]): 7676.3 pg/mL; Activity (RAW264.7 [3]): 2298.9 pg/mL; Activity (RAW264.7 [4]): 3357.8 pg/mL; Activity (RAW264.7 [5]): 733.3 pg/mL; Activity (RAW264.7 [6]): 229.9 pg/mL; Activity (RAW264.7 [8]): 7143.8 pg/mL
26 | COC1=C[C@@H]2[C@@H]3Cc4ccc(OC)c(OC(=O)CCCCC(=O)Oc5c(OC)ccc6c5[C@@]57CCN(C)[C@@H](C6)[C@H]5C=C(OC)C(=O)C7)c4[C@]2(CCN3C)CC1=O | > 100 µM | > 100 µM | 
27 | CCCCCC(=O)Oc1c(OC)ccc2c1[C@@]13CCN(C)[C@@H](C2)[C@H]1C=C(OC)C(=O)C3 | 78.1 µM |  | 
28 | COC1=C[C@@H]2[C@@H]3Cc4ccc(OC)c(OCCOCCOCCOCCOc5c(OC)ccc6c5[C@@]57CCN(C)[C@@H](C6)[C@H]5C=C(OC)C(=O)C7)c4[C@]2(CCN3C)CC1=O | > 100 µM | > 100 µM | 
29 | CCCCCCCCCOc1c(OC)ccc2c1[C@@]13CCN(C)[C@@H](C2)[C@H]1C=C(OC)C(=O)C3 | 14.5 µM |  | 
30 | COC1=C[C@@H]2[C@@H]3Cc4ccc(OC)c(OCCOCCOCCOc5c(OC)ccc6c5[C@@]57CCN(C)[C@@H](C6)[C@H]5C=C(OC)C(=O)C7)c4[C@]2(CCN3C)CC1=O | > 100 µM | > 100 µM | 
31 | COC1=C[C@@H]2[C@@H]3Cc4ccc(OC)c(OC(=O)CCCCCCCC(=O)Oc5c(OC)ccc6c5[C@@]57CCN(C)[C@@H](C6)[C@H]5C=C(OC)C(=O)C7)c4[C@]2(CCN3C)CC1=O | 50.8 µM | 29.5 µM | Activity (RAW264.7 [2]): 9003.6 pg/mL; Activity (RAW264.7 [3]): 2107.1 pg/mL; Activity (RAW264.7 [4]): 3614.3 pg/mL; Activity (RAW264.7 [5]): 1577.1 pg/mL; Activity (RAW264.7 [6]): 825.5 pg/mL; Activity (RAW264.7 [8]): 12863.3 pg/mL
32 | CCCOc1c(OC)ccc2c1[C@@]13CCN(C)[C@@H](C2)[C@H]1C=C(OC)C(=O)C3 | > 100 µM | > 100 µM | 
33 | COC1=C[C@@H]2[C@@H]3Cc4ccc(OC)c(OC(=O)CCCCCCC(=O)Oc5c(OC)ccc6c5[C@@]57CCN(C)[C@@H](C6)[C@H]5C=C(OC)C(=O)C7)c4[C@]2(CCN3C)CC1=O | 17.3 µM |  | 
34 | COC1=C[C@@H]2[C@@H]3Cc4ccc(OC)c(OCCOCCOc5c(OC)ccc6c5[C@@]57CCN(C)[C@@H](C6)[C@H]5C=C(OC)C(=O)C7)c4[C@]2(CCN3C)CC1=O | 59.7 µM |  | 
